# An excerpt weighted towards active compounds, which were near 2% of everything screened.
# SR-BI HDL uptake: inhibitors of SR-BI mediated HDL lipid uptake, primary screen, ldlA[mSR-BI] cells, fluorescence, single point; Scavenger receptor class B member 1 (Mus musculus), Q61009; inhibition, % at 12.5 µM; actives 0.96% (n = 320,000); ldlA[mSR-BI] CHO cells, DiI-HDL uptake fluorescence, 3 h; AID 488896, 2010;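 active means mean replicate inhibition of at least 70% and a set share of replicates each scoring 70 or more; inconclusive means meets just one of the two criteria; inactive means fails both criteria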;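 further: 0% = median of neutral control wells and 100% = median of positive control wells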
# Target sequence (Q61009 whole entry, looked up): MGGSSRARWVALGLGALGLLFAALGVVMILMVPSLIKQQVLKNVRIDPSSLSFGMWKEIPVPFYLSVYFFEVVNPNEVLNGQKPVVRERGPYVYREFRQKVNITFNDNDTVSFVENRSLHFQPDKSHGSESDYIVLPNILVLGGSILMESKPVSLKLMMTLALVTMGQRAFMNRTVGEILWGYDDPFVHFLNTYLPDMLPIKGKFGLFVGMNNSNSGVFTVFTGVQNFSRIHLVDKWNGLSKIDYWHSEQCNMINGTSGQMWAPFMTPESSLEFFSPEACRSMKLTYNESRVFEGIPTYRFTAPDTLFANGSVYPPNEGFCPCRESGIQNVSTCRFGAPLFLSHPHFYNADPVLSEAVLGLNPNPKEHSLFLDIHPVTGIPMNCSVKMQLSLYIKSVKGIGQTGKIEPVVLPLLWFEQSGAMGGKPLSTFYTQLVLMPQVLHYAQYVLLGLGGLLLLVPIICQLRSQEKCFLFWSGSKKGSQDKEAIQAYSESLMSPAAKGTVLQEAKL
# SR-BI DiI-HDL act: activators of SR-BI mediated DiI-HDL uptake, primary screen, ldlA[mSR-BI] CHO cells, DiI fluorescence; 3 h; 100 = double the neutral-control signal; activation, % at 12.5 µM; actives 0.096% (n = 320,000);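 active means mean replicate activation of at least 60% and every replicate at or above 60%; inconclusive means mean or all-replicate condition met, but not both; inactive means mean below 60% and not all replicates reaching 60%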;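 further: 0% = median plate neutral-control signal and 100% = twice that signal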
#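 Test system: SR-BI-overexpressing, LDLR-lacking CHO cells; Medium: Ham's F12 with 0.5% BSA, HEPES 25 mM, pH 7.4; Schedule: 3 h, 37 °C; Technique: bottom-read fluorescence, 550/595 nm.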
# XiGFP reactiv: activators of inactive X chromosome reactivation, primary screen, imaging, XiGFP fibroblasts, GFP high-content imaging, set 2; XiGFP mouse fibroblasts, % GFP-positive cells imaging, 3 d; cells co-treated with 5-aza-dC sensitizer; scaled so ellipticine positive control = 100%; activation, % at 7.58 µM; actives 0.055% (n = 360,000);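 active means mean normalized replicate activation at least 10% and every replicate at or above 10%; inconclusive means only one of the two criteria met; inactive means mean below 10% and not all replicates reach 10%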;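 further: 0% = median of on-plate neutral control wells and 100% = ellipticine 6 µM median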
#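 System: 68-5-11 XiGFP fibroblast line | Buffer or medium: DMEM containing 5-aza-dC | Compound: Single point | Times: Compounds 3 days, fix/stain 15 min at room temperature | Benchmarks: Positive control ellipticine, 6 µM final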
# NSD2 inh: NSD2 histone methyltransferase inhibitors, primary screen, biochemical, AlphaScreen, single concentration, set 2; NSD2 peptide methylation, 120 min; inhibition, % at 12.5 µM; actives 0.54% (n = 310,000); AID 743445, 2014; in the data active means inhibition above about 50%
# sPLA2-III inh: human group III sPLA2 inhibitors, primary screen, biochemical, QFRET, BODIPY PC-A2 liposome substrate. Group 3 secretory phospholipase A2 (Homo sapiens), Q9NZ20. QFRET BODIPY PC-A2 liposome hydrolysis, fluorescence. AID 743126, 2013. actives 0.56% (n = 370,000). inhibition, % at 12.2 µM;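 active means inhibition above mean plus 3 SD of compounds lying within the high and low control bounds, cut at about 19% in these data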;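 further: 0% = median of test compound wells and 100% = no enzyme DMSO wells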
# ARNT-TACC3 inh: disruptors of ARNT/TACC3 protein interaction, primary screen, biochemical, AlphaScreen, single concentration; AlphaScreen His-ARNT PAS-B/GST-TACC3 binding, luminescence; TACC3 fragment carries E629A point mutation; AID 623870, 2012; actives 0.66% (n = 390,000); inhibition, % at 9.99 µM; Transforming acidic coiled-coil-containing protein 3 (Homo sapiens), Q9Y6A5;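 active means mean inhibition of replicates at least 50% and at least half of replicates each reaching 50%; inconclusive means half or more replicates reach 50% but mean below 50%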;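 further: 0% = complete ARNT plus TACC3 wells and 100% = ARNT alone without TACC3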
# sPLA2 confirm: human group III sPLA2 inhibitors, confirmation, biochemical, QFRET, triplicate | actives 34% (n = 2,000) | inhibition, % at 12.2 µM | shares compounds with sPLA2-III inh | recombinant hGIII-sPLA2, BODIPY PC-A2 QFRET fluorescence;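 active means mean inhibition across triplicates above the hit cutoff set in the earlier primary screen, cut at about 19% in these data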;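 further: 0% = enzyme with DMSO and 100% = DMSO wells lacking enzyme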
# BODIPY interf: 535nm fluorescence optical interference, confirmation, artefact control for HGIII-sPLA2 inhibitor project, biochemical, QFRET; shares compounds with sPLA2-III inh; BODIPY FL product fluorescence interference; inhibition, % at 12.2 µM; actives 8.5% (n = 2,000); AID 743282, 2014;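 active means average inhibition above the solvent-only control mean plus 3 SD, cut at about 6% in these data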;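 further: 0% = DMSO with substrate plus product and 100% = DMSO with substrate alone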
# * = called active by the depositor; ? = inconclusive; / = not tested or not shown.
SMILES,SR-BI HDL uptake,SR-BI DiI-HDL act,XiGFP reactiv,NSD2 inh,sPLA2-III inh,ARNT-TACC3 inh,sPLA2 confirm,BODIPY interf
O=C(Nc1ccccc1)Nc1ccc(Nc2ccccc2)cc1,/,/,0,0,25*,/,6,0
CNc1snc(C)c1C(=O)OC(C)C(=O)c1ccc(F)cc1 (configuration not stated),-1,1,0,-4,2,18,/,/
COc1ccc(C(=O)NC(=S)Nc2cccc(NC(=O)c3ccco3)c2)cc1[N+](=O)[O-],15,-15,0,1,28*,/,10,2
O=C(Nc1nc2ccccc2s1)c1cc(-c2ccccc2)nn1-c1ccccc1,66,-66,0,-2,-4,-11,/,/
CC(C)CNC(=O)COc1ccc2c3c(c(=O)oc2c1)CCC3,-4,4,/,0,21*,-7,-2,-5
COCC(=O)N1[C@H](C#N)[C@H](c2ccccc2-c2ccc(C)cc2)[C@@H]1CO,/,/,0,/,/,/,/,/
COC(=O)Nc1ccc(S(=O)(=O)NCc2ccccn2)cc1,-24,24,0,-1,2,3,/,/
N#CCC(=O)Nc1ccc(C(=O)OCC(=O)Nc2ccccc2Sc2ccccc2)cc1,48,-48,0,-1,-45,6,/,/
Cc1noc(C)c1NC(=O)N(C)C[C@H]1Oc2c(NC(=O)CCC(F)(F)F)cccc2C(=O)N([C@H](C)CO)C[C@@H]1C,/,/,0,/,/,/,/,/
S=c1[nH]nc(-c2ccco2)n1-c1cccc2ccccc12,-33,33,/,8,21*,-6,25*,3
Cc1ccc(C)c(N2CN(Cc3cccnc3)CNC2=S)c1,-26,26,0,5,20*,-1,3,-1
COC(=O)c1cnn(-c2ccc(F)cc2F)c1/C=N/NC(=S)Nc1ccccc1,/,/,/,/,22*,/,20*,0
Cn1c(N)c(C(=O)c2ccc(F)cc2F)c(=O)n(C)c1=O,-34,34,0,-4,9,-4,/,/
c1ccc(Oc2ccc3ccccc3n2)cc1,-23,23,0,-2,7,-2,/,/
c1ccc(N2CCN(c3ccccc3)C2c2cccnc2)cc1,6,-6,/,6,24*,-3,4,-12
S=c1[nH]c2cc3ccccc3cc2[nH]1,/,/,0,1,0,1,/,/
O=C1c2ccccc2C(=O)c2c1ccc(O)c2O,-12,12,0,/,21*,15,11,-2
O=C(NC(=S)NC1CCC(O)CC1)c1ccco1 (configuration not stated),-13,13,0,-2,20*,-31,1,-4

# Source: PubChem (several laboratories)
